One assay addresses c-Src (Homo sapiens, UniProt P12931). The experiment in a line: In vitro kinase assay, c-Src. In kind it is biochemical.
For a further assay, the target named is Lck (Homo sapiens, UniProt P06239). Put plainly: In vitro kinase assay, Lck. In kind it is biochemical.
The next assay concerns the target Lyn (Homo sapiens, UniProt P07948). The experiment in a line: In vitro kinase assay, Lyn. In kind it is biochemical.
Assay [1] concerns Nef-defective (ΔNef) HIV-1 NL4-3. Put plainly: Nef-defective HIV-1 replication in CEM-T4 cells. In kind it is cell-based.
For a further assay, the system named is HIV-1 NL4-3. The experiment in a line: HIV-1 infectivity in TZM-bl reporter cells. In kind it is cell-based. The note with it: luciferase 48 h.
Assay [2] relates to Nef-dependent SFK activation. Put plainly: Endogenous SFK activation in HIV-infected CEM-T4 cells. In kind it is cell-based. The following applies: 1.0 μM. A digest of the protocol: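 CEM-T4 cells (1 × 10^5) were infected with 50 pg p24 equivalents/ml wild-type HIV-1 NL4-3, ΔNef mutant or Nef chimeras in 10 ml, with test compound (1 μM) or DMSO carrier. Cells were lysed 8 days later and SFKs were immunoprecipitated with a pan-specific antibody. Immunoblots used an anti-pY418 activation-loop antibody. Lysates were blotted for Gag, Nef and actin (loading control). Uninfected cells were included.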

In assay [3] the test system is HIV-1 Nef Asn126 mutants (Ala, Leu, Gln). The experiment in a line: Surface plasmon resonance, Nef Asn126 mutants. In kind it is binding. The following applies: SPR, B9 10 μM. (SPR reads the build-up and loss of mass on a sensor chip optically.)
The subject of the next assay is SIV quasispecies ΔB670. The experiment in a line: SIV replication in CEM-174 cells. The note with it: Simian immunodeficiency virus, CEM174, 120 h, read-out: IC50, SIV replication. In kind it is cell-based. A digest of the protocol: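 CEM-174 cells received test compound in DMSO over a range of concentrations, 1 h before infection with the pathogenic SIV quasispecies ΔB670. Replication was measured 5 d later as p27 Gag protein by ELISA.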

In a further assay the test system is SIV ΔB670. The experiment in a line: SIV infectivity in TZM-bl reporter cells. In kind it is cell-based. The note with it: Simian immunodeficiency virus, read-out: IC50, SIV infectivity. An outline of the steps: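 TZM-bl reporter cells (2.5 × 10^4/well) were plated 8 h before infection to adhere. Test compound was pre-incubated with SIV ΔB670 for 4 h, then added to the cells (final 200 μl). After 48 h at 37 °C, cells were washed with PBS and lysed. Infectivity was read as luciferase luminescence.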

Another assay deals with Nef dimerization (Human immunodeficiency virus type 1 group M subtype B, UniProt P03407). The experiment in a line: BiFC assay for Nef dimerization in 293T cells. In kind it is cell-based, HIV-1. The note with it: 1–6 μM, 48 h.
Nef dimerization, sequence (P03407 whole entry): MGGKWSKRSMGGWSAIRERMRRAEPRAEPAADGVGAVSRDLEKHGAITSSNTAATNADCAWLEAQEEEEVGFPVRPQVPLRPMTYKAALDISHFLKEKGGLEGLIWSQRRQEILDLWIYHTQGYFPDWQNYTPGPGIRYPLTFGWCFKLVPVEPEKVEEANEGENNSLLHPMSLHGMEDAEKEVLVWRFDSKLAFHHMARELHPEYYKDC

Lyn, sequence (P07948 whole entry, species assumed): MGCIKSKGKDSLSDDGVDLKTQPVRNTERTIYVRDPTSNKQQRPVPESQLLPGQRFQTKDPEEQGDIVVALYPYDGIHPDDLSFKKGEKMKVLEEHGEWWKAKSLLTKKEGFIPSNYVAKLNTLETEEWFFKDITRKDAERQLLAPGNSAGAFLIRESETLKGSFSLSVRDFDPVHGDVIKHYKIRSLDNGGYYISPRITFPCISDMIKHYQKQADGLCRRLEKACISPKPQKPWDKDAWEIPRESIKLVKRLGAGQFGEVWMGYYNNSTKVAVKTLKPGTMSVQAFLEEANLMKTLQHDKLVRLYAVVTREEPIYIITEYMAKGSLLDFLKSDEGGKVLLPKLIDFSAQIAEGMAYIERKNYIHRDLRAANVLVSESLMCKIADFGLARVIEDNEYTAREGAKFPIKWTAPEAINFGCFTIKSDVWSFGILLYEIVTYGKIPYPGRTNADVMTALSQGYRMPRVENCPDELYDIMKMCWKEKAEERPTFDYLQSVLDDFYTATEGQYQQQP
Lck, sequence (P06239 whole entry, species assumed): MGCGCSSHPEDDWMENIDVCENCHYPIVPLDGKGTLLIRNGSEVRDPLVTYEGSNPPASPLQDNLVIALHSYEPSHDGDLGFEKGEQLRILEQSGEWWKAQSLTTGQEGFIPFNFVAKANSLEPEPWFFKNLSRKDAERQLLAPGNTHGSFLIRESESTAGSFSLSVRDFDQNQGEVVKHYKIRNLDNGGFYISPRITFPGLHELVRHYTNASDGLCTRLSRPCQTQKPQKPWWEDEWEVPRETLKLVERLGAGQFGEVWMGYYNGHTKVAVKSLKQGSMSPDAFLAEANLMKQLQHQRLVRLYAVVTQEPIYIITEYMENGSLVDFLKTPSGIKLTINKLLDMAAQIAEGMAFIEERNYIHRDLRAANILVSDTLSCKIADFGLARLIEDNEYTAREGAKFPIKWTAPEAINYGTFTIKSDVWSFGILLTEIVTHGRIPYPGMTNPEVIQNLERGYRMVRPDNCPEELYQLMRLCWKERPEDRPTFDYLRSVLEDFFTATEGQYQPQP
c-Src, sequence (P12931 whole entry, species assumed): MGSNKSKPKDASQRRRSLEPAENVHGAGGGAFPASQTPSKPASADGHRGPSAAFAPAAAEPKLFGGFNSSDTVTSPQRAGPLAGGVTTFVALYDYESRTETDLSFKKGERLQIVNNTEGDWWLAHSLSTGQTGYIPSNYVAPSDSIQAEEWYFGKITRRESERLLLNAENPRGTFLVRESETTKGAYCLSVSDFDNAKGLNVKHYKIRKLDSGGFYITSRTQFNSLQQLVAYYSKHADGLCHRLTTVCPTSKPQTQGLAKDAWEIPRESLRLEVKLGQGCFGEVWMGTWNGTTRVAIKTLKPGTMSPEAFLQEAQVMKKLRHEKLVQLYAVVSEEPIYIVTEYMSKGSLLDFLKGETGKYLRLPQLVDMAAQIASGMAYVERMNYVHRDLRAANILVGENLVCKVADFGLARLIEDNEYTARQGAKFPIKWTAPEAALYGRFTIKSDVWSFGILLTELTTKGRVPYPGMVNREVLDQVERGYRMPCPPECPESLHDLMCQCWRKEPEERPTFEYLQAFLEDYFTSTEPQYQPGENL

`NC(=S)n1nc(-c2ccc([N+](=O)[O-])cc2)c(/N=N/c2cccc(Cl)c2)c1O` [B9, (E)-4-((3-chlorophenyl)diazenyl)-5-hydroxy-3-(4-nitrophenyl)-1H-pyrazole-1-carbothioamide]: the IC50 (in general, the concentration that gives 50% inhibition) is > 20 µM against c-Src; > 20 µM against Lck; > 20 µM at Lyn; ~1 µM in the assay with SIV quasispecies ΔB670; ~3 µM in the assay with SIV ΔB670. Moreover, the “Effect on Nef-defective HIV replication (chimera experiment)” value in [1] (0.3 and 1.0 μM, 10 days) was “no effect”. In assay [1] (highest concentration tested 3.0 μM), the “Effect on replication of Nef-defective HIV-1” value is listed as “unaffected”. In addition, in the assay with HIV-1 NL4-3, the “Nef-mediated enhancement of HIV-1 infectivity” value is “inhibited Nef-mediated enhancement of HIV-1 infectivity in a concentration-dependent manner”. The “Nef-dependent SFK activation (pY418)” value in [2] is “completely inhibited”. The “Binding to Nef Asn126 mutants” value in assay [3] was “none of these mutants demonstrated detectable binding”. At Nef dimerization, the “Nef BiFC signal (Nef dimerization)” value was “concentration-dependent loss”.

The values are drawn from article PMC3559019 (Chemistry & biology, 2013).
